Experimental data from ChEMBL document CHEMBL4613249, “Serendipitous Discovery of Leucine and Methionine Depletion Agents during the Search for Polyamine Transport Inhibitors” (J Med Chem, 2020).
pIC50: −log10 of the molar value. Activity calls are given as the source filed them. The rule behind the calls is not given here.

Key:
CHO-K1 [1] = assay: Inhibition of polyamine transporter in DFMO-treated CHOK1 cells assessed as prevention of spermidine entry into cells by measuring rescue of DFMO-induced reduction in cell growth at 1 to 6 uM measured after 48 hrs in presence of amine oxidase suppressor aminoguanidine by MTS assay; assay type: cell-based; conditions: Cricetulus griseus
In short: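 CHO K1 cells (1000 cells/well) were pre-incubated 24 h with 1 mM aminoguanidine. They were then given fixed DFMO (4.2 mM) and spermidine (1 μM) plus increasing compound doses for 48 h at 37°C. EC50 is the concentration bringing MTS relative growth halfway between the DFMO+Spd and DFMO-only controls. Runs were done twice in triplicate, with SD.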

CHO-K1 [2] = assay: Inhibition of polyamine transporter in CHOK1 cells assessed as rescue of 2.4 uM N-(anthracenylmethyl) homospermidine-induced toxicity by measuring cell growth at 7 uM measured after 48 hrs in presence of amine oxidase suppressor aminoguanidine by MTS assay (reference value: 23%); assay type: cell-based; design: scale not given: the % may be the effect or the level left; conditions: Cricetulus griseus
In short: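 CHO K1 cells (1000 cells/well, aminoguanidine 1 mM preincubation) were given a toxic Ant-44 dose (2.4 μM) with candidate compound at 5 or 7 μM. Cells were incubated 48 h at 37°C, and relative growth versus untreated control was read by MTS.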

L3.6pl [3] = assay: Effect on polyamine level in human L3.6PL cells assessed as decrease in intracellular spermidine level at 2 to 7 uM measured after 72 hrs in presence of amine oxidase suppressor aminoguanidine by LCMS analysis; assay type: functional, cell-based; conditions: in the assay text read “by N-dansylation and HPLC analysis” for “by LCMS analysis”
In short: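 L3.6pl cells, 50,000 cells/mL in 10 mL per Petri dish with 1 mM aminoguanidine, plated overnight. Dosed with compound at 2, 5 or 7 μM from PBS stocks, then 72 h at 37°C. Intracellular polyamines measured by N-dansylation and HPLC, in duplicate, as nmol/mg protein against a parallel untreated control.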

L3.6pl [4] = assay: Cytotoxicity against human L3.6PL cells assessed as reduction in cell viability at 0.25 to 20 uM measured after 24 to 72 hrs by MTS assay; assay type: cell-based
In short: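 Time course in L3.6pl cells, 500 cells/well, with compound alone for 24, 48 and 72 h exposure at 37°C. Growth by MTS absorbance at 490 nm relative to untreated control.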

L3.6pl [5] = assay: Effect on polyamine level in human L3.6PL cells assessed as spermidine level per mg protein in supernatant at 5 uM measured after 72 hrs in presence of amine oxidase suppressor aminoguanidine by LCMS analysis (reference value: 339 pmol/mg); assay type: functional
L3.6pl [6] = assay: Effect on polyamine level in human L3.6PL cells assessed as spermine level per mg protein in supernatant at 5 uM measured after 72 hrs in presence of amine oxidase suppressor aminoguanidine by LCMS analysis (reference value: 6152 +/- 5596 pmol/mg); assay type: functional
L3.6pl [7] = assay: Effect on polyamine level in human L3.6PL cells assessed as acetyl spermine level per mg protein in supernatant at 5 uM measured after 72 hrs in presence of amine oxidase suppressor aminoguanidine by LCMS analysis (reference value: 77 +/- 43 pmol/mg); assay type: functional
L3.6pl [8] = assay: Effect on polyamine level in human L3.6PL cells assessed as ornithine level per mg protein in supernatant at 5 uM measured after 72 hrs in presence of amine oxidase suppressor aminoguanidine by LCMS analysis (reference value: 10588 +/- 3212 pmol/mg); assay type: functional
L3.6pl [9] = assay: Effect on polyamine level in human L3.6PL cells assessed as phenylalanine level per mg protein in supernatant at 2 uM measured after 72 hrs in presence of amine oxidase suppressor aminoguanidine by LCMS analysis (reference value: 14299 +/- 7194 pmol/mg); assay type: functional
[10] = molecular target: Large neutral amino acids transporter small subunit 1 (Homo sapiens) (UniProt Q01650); assay: Inhibition of LAT1-mediated amino acid transport in human L3.6PL cells assessed as reduction in intracellular leucine level by measuring leucine level per mg protein in cell lysate at 5 uM measured after 72 hrs by LCMS analysis (reference value: 232 +/- 10 pmol/mg); assay type: cell-based
Large neutral amino acids transporter small subunit 1 (Homo sapiens), sequence (Q01650 whole entry): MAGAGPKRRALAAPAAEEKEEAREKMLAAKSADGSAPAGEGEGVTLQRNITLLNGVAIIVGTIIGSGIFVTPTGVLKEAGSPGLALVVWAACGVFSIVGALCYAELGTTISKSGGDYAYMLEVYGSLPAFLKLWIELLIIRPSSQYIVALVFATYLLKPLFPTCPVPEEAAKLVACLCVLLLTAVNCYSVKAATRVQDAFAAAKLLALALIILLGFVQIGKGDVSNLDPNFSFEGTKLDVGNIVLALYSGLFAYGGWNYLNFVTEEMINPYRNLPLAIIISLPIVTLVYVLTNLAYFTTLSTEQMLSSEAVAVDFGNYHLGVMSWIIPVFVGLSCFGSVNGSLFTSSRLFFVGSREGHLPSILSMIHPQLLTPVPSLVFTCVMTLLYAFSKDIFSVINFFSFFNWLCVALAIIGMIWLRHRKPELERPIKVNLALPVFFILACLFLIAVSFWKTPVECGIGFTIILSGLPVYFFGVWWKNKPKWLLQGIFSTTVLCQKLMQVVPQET
In short: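 L3.6pl cells (50,000 cells/mL, 10 mL, 1 mM aminoguanidine) were seeded in poly-lysine-treated 9 cm dishes and incubated overnight at 37°C. They were then dosed with compound at 2, 5 or 7 μM from PBS stocks (2, 5, 7 mM) and incubated 72 h. Runs were done in triplicate, with amino acid levels per mg protein.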

[11] = molecular target: Large neutral amino acids transporter small subunit 1 (Homo sapiens) (UniProt Q01650); assay: Inhibition of LAT1-mediated [3H]-leucine uptake in human L3.6PL cells at 2 to 7 uM preincubated for 24 hrs at 37 degree C followed by HBBS addition and compound washout and measured after 15 mins by scintillation counter method; assay type: cell-based
In short: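 L3.6pl cells were preincubated with compound for 24 h at 37°C, then washed and placed in HBSS. ³H-leucine uptake was measured over 15 min at 37°C. Unbound label was removed with three cold buffer washes, and counts were normalized to μg protein.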

CHO-MG = assay: Cytotoxicity against CHO-MG cells assessed as reduction in cell viability after 48 hrs by MTS assay; assay type: cell-based; conditions: Cricetulus griseus
In short: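 Cells in RPMI 1640 with 10% FBS, 1% penicillin/streptomycin, 37°C, 5% CO2, with aminoguanidine (1 mM for CHO K1 and CHO-MG, 250 μM for L3.6pl). Plated overnight at 1000 cells/well (CHO lines) or 500 cells/well (L3.6pl). Compound in PBS added, 48 h exposure. Growth read as MTS formazan absorbance at 490 nm. IC50 is the dose giving 50% relative growth versus untreated control. Run twice in triplicate.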

[12] = molecular target: Large neutral amino acids transporter small subunit 1 (Homo sapiens) (UniProt Q01650); assay: Induction of LAT1-mediated polyamine efflux in aminoguanidine pretreated human L3.6PL cells assessed as reduction in cell viability at 5 uM measured after 72 hrs in presence of putrescine by MTS assay; assay type: cell-based
In short: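 L3.6pl cells pre-incubated 24 h with 250 μM aminoguanidine. Then given increasing compound plus putrescine, spermidine or spermine, each fixed at 1 or 5 μM, for 72 h at 37°C. Growth by MTS relative to untreated control.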

CHO-K1 [13] = assay: Induction of polyamine efflux in aminoguanidine pretreated CHOK1 cells assessed as reduction in cell viability measured after 72 hrs in presence of putrescine by MTS assay; assay type: ADME, cell-based, Cricetulus griseus; conditions: chinese hamster, cho-k1, 72 h
L3.6pl [14] = assay: Induction of polyamine import in human L3.6PL cells assessed as increase in intracellular Ant-44 uptake by measuring Ant-44 level per protein at 1 measured up to 72 hrs in presence of amine oxidase suppressor aminoguanidine by LCMS analysis (reference value: 2.15 +/- 0.1 nmol/mg); assay type: functional
L3.6pl [15] = assay: Effect on polyamine level in human L3.6PL cells assessed as decrease in intracellular spermidine level at 1 uM measured after 72 hrs in presence of amine oxidase suppressor aminoguanidine and Ant-44 by LCMS analysis; assay type: functional, cell-based
In short: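 L3.6pl cells dosed with Ant-44 fixed at 2 μM plus increasing compound for 72 h at 37°C. Intracellular polyamines and Ant-44 given as nmol/mg protein, in duplicate, with a parallel untreated control.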

L3.6pl [16] = assay: Effect on polyamine level in human L3.6PL cells assessed as glutamic acid level per mg protein in supernatant at 5 uM measured after 72 hrs in presence of amine oxidase suppressor aminoguanidine by LCMS analysis (reference value: 23412 +/- 3983 pmol/mg)

In the case of `CC(C)CCN1CCN([C@@H](CNCc2ccccc2)CC2CCCCC2)C[C@@H]1CC(C)C`, the inhibition (CHO-K1 [1]) was “inactive”, the Activity (CHO-K1 [2]) was 3% and the Activity (L3.6pl [3]) was “Active”. The Activity (L3.6pl [4]) was “Toxic”, the Activity (L3.6pl [5]) was 167 pmol/mg and the Activity (L3.6pl [6]) was 2690 pmol/mg. For the same molecule, the Activity (L3.6pl [7]) was 36 pmol/mg, the Activity (L3.6pl [8]) was 15951 pmol/mg and the Activity (L3.6pl [9]) was 11954 pmol/mg. For the same molecule, the Activity [10] was 94 pmol/mg, the inhibition [11] was “inactive” and the pIC50 (CHO-MG) was 5.05. The Activity [12] was “Active”, the Activity (CHO-K1 [13]) was “Active” and the Activity (L3.6pl [14]) was 2.08 nmol/mg. For the same molecule, the Activity (L3.6pl [15]) was “Active” and the Activity (L3.6pl [16]) was 34033 pmol/mg.
